Test results: ChEMBL document CHEMBL3779820, “Discovery of a Novel Inhibitor of Histone Lysine-Specific Demethylase 1A (KDM1A/LSD1) as Orally Active Antitumor Agent” (J Med Chem, 2016)
The source made the active and inactive calls. The calls are words filed in the database; no cut-off is given here.

How the values were obtained:
[1] = Anticlonogenic activity against 129sv mouse APL blast cells assessed as inhibition of colony formation of cells at 0.25 uM measured after 7 days relative to control; format: functional; conditions: 168 h
[2] = Anticlonogenic activity against human THP1 cells assessed as inhibition of colony formation of cells at 0.5 uM measured after 13 days relative to control; format: functional; conditions: THP-1, […]
Outline: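 THP-1 cells (RPMI, 10% FBS, 2 mM L-glutamine, 37°C, 5% CO2) plated at 250 cells/plate in enriched methylcellulose medium with compound at 0.5 µM for 13 days.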

[3] = molecular target: T1, Lysine-specific histone demethylase 2 (Homo sapiens, UniProt Q8NB78); assay: Inhibition of KDM1B (unknown origin)
T1 sequence (Q8NB78 whole entry): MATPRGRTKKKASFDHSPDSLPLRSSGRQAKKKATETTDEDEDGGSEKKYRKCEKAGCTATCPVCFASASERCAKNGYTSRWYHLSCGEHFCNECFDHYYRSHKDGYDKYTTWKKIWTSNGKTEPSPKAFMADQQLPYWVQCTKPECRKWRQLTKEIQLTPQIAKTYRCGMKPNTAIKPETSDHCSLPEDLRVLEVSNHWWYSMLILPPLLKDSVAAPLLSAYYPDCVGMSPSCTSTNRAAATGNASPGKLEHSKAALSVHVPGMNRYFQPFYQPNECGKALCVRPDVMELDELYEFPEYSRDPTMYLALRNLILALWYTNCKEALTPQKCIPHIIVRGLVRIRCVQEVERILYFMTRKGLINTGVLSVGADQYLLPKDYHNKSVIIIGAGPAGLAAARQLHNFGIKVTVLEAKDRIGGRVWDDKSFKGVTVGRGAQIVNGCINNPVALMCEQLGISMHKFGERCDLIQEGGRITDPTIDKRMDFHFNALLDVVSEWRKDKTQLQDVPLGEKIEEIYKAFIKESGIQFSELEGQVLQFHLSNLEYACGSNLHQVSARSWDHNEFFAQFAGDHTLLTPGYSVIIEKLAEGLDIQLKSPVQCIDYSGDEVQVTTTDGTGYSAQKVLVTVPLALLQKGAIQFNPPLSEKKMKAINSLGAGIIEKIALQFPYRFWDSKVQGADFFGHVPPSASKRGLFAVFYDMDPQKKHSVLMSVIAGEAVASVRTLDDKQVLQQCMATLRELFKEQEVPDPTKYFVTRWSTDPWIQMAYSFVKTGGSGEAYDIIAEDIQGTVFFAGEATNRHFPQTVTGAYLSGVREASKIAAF

[4] = molecular target: Lysine-specific histone demethylase 1A (Homo sapiens) (UniProt O60341); assay: Inhibition of KDM1A in human NB4 cells assessed as increase in CD11b mRNA expression at biochemical IC50 measured after 24 hrs by RT-PCR analysis relative to control; format: cell-based; conditions: NB-4
[5] = molecular target: Lysine-specific histone demethylase 1A (Homo sapiens) (UniProt O60341); assay: Inhibition of KDM1A in human NB4 cells assessed as increase in GFI1B mRNA expression at biochemical IC50 measured after 24 hrs by RT-PCR analysis relative to control; format: cell-based; conditions: NB-4
LSD1/CoREST complex = LSD1/CoREST complex (Homo sapiens, UniProt O60341); assay: Inhibition of human recombinant KDM1A/CoREST expressed in Escherichia coli using mono-methylated H3-K4 peptide as substrate assessed as H2O2 release preincubated for 15 mins followed by substrate addition measured for 12 mins by fluorescence-based microplate reader analysis
Outline: (§1)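 Human recombinant KDM1A/CoREST, KDM1B, MAO A and MAO B used as enzyme sources; compounds incubated with the enzyme and results expressed as IC50.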

THP-1 [6] = assay: Induction of differentiation of human THP1 cells after 13 days by cytospin assay; format: functional, cell-based
Outline: (§2)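 THP-1 cells cultured 13 days in semisolid methylcellulose with compound at 0.5 µM; colony morphology imaged, and cells recovered at end of culture examined as May Grunwald-Giemsa-stained cytospin preparations.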

THP-1 [7] = assay: Induction of differentiation of human THP1 cells assessed assessed as alteration in morphology of colonies after 13 days by May Grunwald-Giemsa staining based assay; format: functional, cell-based; outline: as §2
[8] = molecular target: T2, Amine oxidase [flavin-containing] A (Homo sapiens, UniProt P21397); assay: Inhibition of human recombinant MAOA expressed in Pichia pastoris preincubated for 15 mins measured after 30 mins by bioluminescent-coupled assay; outline: as §1
T2 sequence (P21397 whole entry): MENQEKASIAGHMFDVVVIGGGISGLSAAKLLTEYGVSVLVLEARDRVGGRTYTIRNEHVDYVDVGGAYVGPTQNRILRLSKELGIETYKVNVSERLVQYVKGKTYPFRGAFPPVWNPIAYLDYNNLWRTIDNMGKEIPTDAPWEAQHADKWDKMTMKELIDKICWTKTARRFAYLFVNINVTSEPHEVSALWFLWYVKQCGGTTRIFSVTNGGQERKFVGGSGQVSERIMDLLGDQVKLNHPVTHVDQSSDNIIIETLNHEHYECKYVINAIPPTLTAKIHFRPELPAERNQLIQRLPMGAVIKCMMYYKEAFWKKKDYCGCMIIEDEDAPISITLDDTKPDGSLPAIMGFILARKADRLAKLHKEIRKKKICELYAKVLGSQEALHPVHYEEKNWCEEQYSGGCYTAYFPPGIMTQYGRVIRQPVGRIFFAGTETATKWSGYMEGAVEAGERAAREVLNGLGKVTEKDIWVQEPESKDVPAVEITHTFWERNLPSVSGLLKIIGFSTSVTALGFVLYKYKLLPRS

[9] = Antitumor activity against 129SvEv mouse APL blast cells implanted in nonirradiated 129SvEv mouse assessed as increase in survival of leukemic mouse at 0.0125 mg/kg, ip administered for 5 days per week for 2 weeks by Kaplan-Meier plot analysis relative to vehicle control; format: functional
Outline: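 One million leukemic blasts from 129SvEv mice given iv to non-irradiated syngeneic recipients; groups of at least 6 mice randomized. Dosing began once blasts appeared in peripheral blood (about day 10). Drug dissolved in 40% PEG 400 in 5% glucose and given ip. Survival compared with the vehicle group by Kaplan–Meier analysis.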

[10] = Cmax in CD1 mouse at 15 mg/kg, po administered as single dose; format: ADME, organism-based; design: dose 15 mg/kg, route oral; conditions: in vivo
Outline: (§3)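 Single dose to CD1 mice: 5 mg/kg iv in 5% glucose with 10% tween 80, or 15 mg/kg orally in 5% glucose with 40% PEG. Plasma parameters derived from concentration–time profiles.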

Mus musculus [11] = assay: Toxicity in nonirradiated 129SvEv mouse implanted with 129SvEv mouse APL blast cells assessed as change in body weight at 27 mg/kg, po administered for 5 days per week for 2 weeks measured during compound dosing; format: organism-based; conditions: in vivo
[12] = molecular target: T3, Amine oxidase [flavin-containing] B (Homo sapiens, UniProt P27338); assay: Inhibition of human recombinant MAOB expressed in Pichia pastoris preincubated for 15 mins measured after 30 mins by bioluminescent-coupled assay; outline: as §1
T3 sequence (P27338 whole entry): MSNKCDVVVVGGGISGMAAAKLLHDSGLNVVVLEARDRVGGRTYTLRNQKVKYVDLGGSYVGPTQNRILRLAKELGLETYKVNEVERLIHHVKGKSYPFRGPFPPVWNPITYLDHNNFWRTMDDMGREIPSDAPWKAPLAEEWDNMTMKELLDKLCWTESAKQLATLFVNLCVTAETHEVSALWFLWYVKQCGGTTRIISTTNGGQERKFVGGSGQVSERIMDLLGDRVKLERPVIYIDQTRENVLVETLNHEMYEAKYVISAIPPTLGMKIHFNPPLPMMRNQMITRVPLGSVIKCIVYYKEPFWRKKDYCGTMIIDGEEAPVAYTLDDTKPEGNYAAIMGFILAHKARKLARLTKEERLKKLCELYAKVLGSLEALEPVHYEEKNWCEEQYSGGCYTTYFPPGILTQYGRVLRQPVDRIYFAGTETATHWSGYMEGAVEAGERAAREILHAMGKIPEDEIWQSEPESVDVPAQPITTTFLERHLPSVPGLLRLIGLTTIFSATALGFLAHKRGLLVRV

[13] = Half life in CD1 mouse at 5 mg/kg, iv administered as single dose; format: ADME, organism-based; conditions: in vivo; outline: as §3
[14] = AUC (0 to infinity) in CD1 mouse at 15 mg/kg, po administered as single dose; format: ADME, organism-based; design: dose 15 mg/kg, time infinity, route oral; conditions: in vivo; outline: as §3
[15] = Oral bioavailability in CD1 mouse at 15 mg/kg administered as single dose; format: ADME, organism-based; conditions: in vivo; outline: as §3
[16] = AUC (0 to infinity) in CD1 mouse at 5 mg/kg, iv administered as single dose; format: ADME, organism-based; design: dose 5 mg/kg, time infinity, route intravenous; conditions: in vivo; outline: as §3
[17] = Clearance in CD1 mouse at 5 mg/kg, iv administered as single dose; format: ADME, organism-based; conditions: in vivo; outline: as §3
[18] = Cmax in CD1 mouse at 5 mg/kg, iv administered as single dose; format: ADME, organism-based; design: dose 5 mg/kg, route intravenous; conditions: in vivo; outline: as §3
[19] = Antitumor activity against 129SvEv mouse APL blast cells implanted in nonirradiated 129SvEv mouse assessed as increase in survival of leukemic mouse at 27 mg/kg, po administered for 5 days per week for 2 weeks by Kaplan-Meier plot analysis relative to vehicle control; format: functional
Outline: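 Gavage in 40% PEG 400 in 5% glucose began once peripheral-blood blasts appeared (about day 10). Survival analysed by Kaplan–Meier versus vehicle. Separate arm for GFI1B: spleen cells taken after 3 days of dosing, qRT-PCR normalized to TBP.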

Mus musculus [20] = assay: Terminal volume of distribution in CD1 mouse at 5 mg/kg, iv administered as single dose; format: ADME, organism-based; conditions: in vivo; outline: as §3
[21] = Tmax in CD1 mouse at 15 mg/kg, po administered as single dose; format: ADME, organism-based; conditions: in vivo; outline: as §3

Structure (SMILES)	inhibition at 0.25 µM [1] [%]	inhibition at 0.5 µM [2] [%]	IC50 [3] [µM]	fold change (FC) [4]	fold change (FC) [5]	IC50 (LSD1/CoREST complex) [µM]	IC50 [8] [µM]	IC50 [12] [µM]	other results
N[C@@H]1C[C@H]1c1ccc(NC(=O)c2ccccc2)cc1	73	8	58.3	–	–	–	–	–	–
CN1CCN(c2ccc(C(=O)Nc3ccc([C@H]4C[C@@H]4N)cc3)cc2)CC1	–	–	–	3.1	3	0.23	–	–	–
CN1CCN(c2ccc(C(=O)Nc3ccc([C@@H]4C[C@H]4N)cc3)cc2)CC1 [listing 1 of 2 here]	–	–	–	–	–	0.084	–	–	–
N[C@H]1CC[C@H](N[C@@H]2C[C@H]2c2ccccc2)CC1	84	58	43.4	5.1	7	–	48.4	–	Activity (THP-1 [6]): Active; Activity (THP-1 [7]): Active; Activity [9]: 14%
CN1CCN(c2ccc(C(=O)Nc3ccc([C@@H]4C[C@H]4N)cc3)cc2)CC1 [listing 2 of 2 here]	–	–	–	3.9	4.2	–	–	–	–
Cl.N[C@@H]1C[C@H]1c1ccc(NC(=O)c2cccc(N3CCOC3=O)c2)cc1 (racemic)	79	51	12.6	2.9	4.3	0.028	0.0905	80.2	Cmax [10]: 1.14 µM; Activity (Mus musculus [11]): Non-toxic; half-life [13]: 1.92 h; AUC(0-inf) [14]: 7.12 µM·h; bioavailability [15]: 55.8%; AUC(0-inf) [16]: 4.62 µM·h; Activity (THP-1 [6]): Active; clearance [17]: 2.98 L/h/kg; Cmax [18]: 3.65 µM; Activity (THP-1 [7]): Active; Activity [19]: 15%; Vz/F (Mus musculus [20]): 8.45 L/kg; Tmax [21]: 0.667 h
N[C@@H]1C[C@H]1c1ccc(NC(=O)c2ccc(-c3ccoc3)cc2)cc1 (racemic)	–	–	51	–	–	0.0225	0.04	0.087	–
N[C@@H]1C[C@H]1c1ccc(NC(=O)c2ccc(N3CCOC3=O)cc2)cc1 (racemic)	–	–	–	–	–	0.0335	0.0297	1.6	–
